The results in this text go back to ChEMBL document CHEMBL4007497, “Development of Potent and Selective Antagonists for the UTP-Activated P2Y4 Receptor” (J Med Chem, 2017).

For test [1], the target named is T1, P2Y purinoceptor 12 (Homo sapiens, UniProt Q9H244). As to the kind of experiment: Competitive antagonist activity at human P2Y12 receptor expressed in CHO cells assessed as forskolin/ 2-methylthio-ADP-induced cAMP production preincubated for 10 mins followed 2-methylthio-ADP addition measured after 3.5 hrs by luciferase reporter gene assay. It counts as functional, cell-based. As to conditions: read-out: pA2 (converted). Background: cAMP levels reflect the balance of adenylyl cyclase and phosphodiesterase activity.
T1 sequence (Q9H244 whole entry): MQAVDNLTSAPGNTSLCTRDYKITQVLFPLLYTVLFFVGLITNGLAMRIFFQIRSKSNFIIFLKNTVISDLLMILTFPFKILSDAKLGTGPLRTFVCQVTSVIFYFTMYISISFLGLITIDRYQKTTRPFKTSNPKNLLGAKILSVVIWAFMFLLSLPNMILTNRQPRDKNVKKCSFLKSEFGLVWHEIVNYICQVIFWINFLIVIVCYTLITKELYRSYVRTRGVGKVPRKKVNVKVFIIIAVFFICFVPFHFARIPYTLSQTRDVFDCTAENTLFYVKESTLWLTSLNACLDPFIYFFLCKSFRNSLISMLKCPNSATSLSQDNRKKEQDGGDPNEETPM

Test [2] deals with T2, P2Y purinoceptor 6 (Homo sapiens, UniProt Q15077). As to the kind of experiment: Antagonist activity at human P2Y6 receptor transfected in human 1321N1 cells assessed as inhibition of UDP-activated intracellular calcium mobilization at 50 uM preincubated for 30 mins followed by UDP addition by fluo-4-dye based fluorescence assay. It counts as functional, cell-based. A general note: A change in cytosolic calcium serves as a functional read-out for many receptors and channels.
T2 sequence (Q15077 whole entry): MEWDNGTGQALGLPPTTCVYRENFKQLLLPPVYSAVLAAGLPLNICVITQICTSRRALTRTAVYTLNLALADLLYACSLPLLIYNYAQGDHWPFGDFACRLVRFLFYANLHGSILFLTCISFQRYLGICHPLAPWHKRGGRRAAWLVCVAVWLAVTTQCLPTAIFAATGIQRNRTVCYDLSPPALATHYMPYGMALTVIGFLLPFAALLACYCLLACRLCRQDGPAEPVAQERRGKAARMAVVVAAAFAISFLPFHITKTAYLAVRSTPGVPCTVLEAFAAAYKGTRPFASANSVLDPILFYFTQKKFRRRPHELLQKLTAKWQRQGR

Test [3] concerns the target T3, P2Y purinoceptor 4 (Homo sapiens, UniProt P51582). As to the kind of experiment: Antagonist activity at human P2Y4 receptor transfected in human 1321N1 cells assessed as inhibition of UTP-activated intracellular calcium mobilization preincubated for 30 mins followed by UTP addition by fluo-4-dye based fluorescence assay. It is filed as functional, cell-based. In short, it runs like this:
(§1)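 1321N1 astrocytoma cells stably expressing the human P2Y subtype, grown in DMEM with 10 % FCS and 200 μg/mL G418 at 37 °C. Plated 50,000 cells/well about 24 h before testing. Cells loaded with fluo-4 AM for 1 h, then placed in HBSS and preincubated 30 min with compound. Agonist was injected at about EC80: ADP 500 nM (P2Y1), UTP 500 nM (P2Y2, P2Y4), UDP 750 nM (P2Y6). Fluorescence read at ex 488/em 525 nm. At least three independent experiments in duplicate. IC50 obtained by nonlinear regression.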

Test [4] addresses T4, P2Y purinoceptor 1 (Homo sapiens, UniProt P47900). As to the kind of experiment: Antagonist activity at human P2Y1 receptor transfected in human 1321N1 cells assessed as inhibition of ADP-activated intracellular calcium mobilization preincubated for 30 mins followed by ADP addition by fluo-4-dye based fluorescence assay. It is filed as functional, cell-based. In short, it runs like this:
as §1

The target in test [5] is T4, P2Y purinoceptor 1. As to the kind of experiment: Antagonist activity at human P2Y1 receptor transfected in human 1321N1 cells assessed as inhibition of ADP-activated intracellular calcium mobilization at 50 uM preincubated for 30 mins followed by ADP addition by fluo-4-dye based fluorescence assay. It is filed as functional, cell-based.
The target in another test is P2Y purinoceptor 2 (Homo sapiens, UniProt P41231). As to the kind of experiment: Antagonist activity at human P2Y2 receptor transfected in human 1321N1 cells assessed as inhibition of UTP-activated intracellular calcium mobilization preincubated for 30 mins followed by UTP addition by fluo-4-dye based fluorescence assay. It counts as functional, cell-based. In short, it runs like this: as §1
Chain of P2Y purinoceptor 2 (P41231 whole entry): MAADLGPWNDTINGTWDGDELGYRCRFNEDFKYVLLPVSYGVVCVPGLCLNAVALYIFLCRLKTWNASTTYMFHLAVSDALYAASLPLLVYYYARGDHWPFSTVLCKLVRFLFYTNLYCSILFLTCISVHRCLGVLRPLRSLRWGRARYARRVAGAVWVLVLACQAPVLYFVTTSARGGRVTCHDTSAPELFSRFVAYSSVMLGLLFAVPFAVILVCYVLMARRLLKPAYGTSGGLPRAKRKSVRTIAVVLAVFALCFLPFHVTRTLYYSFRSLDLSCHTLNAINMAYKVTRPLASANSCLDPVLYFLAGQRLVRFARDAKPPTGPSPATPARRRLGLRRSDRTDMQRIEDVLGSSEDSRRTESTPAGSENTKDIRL

The target of test [6] is T2, P2Y purinoceptor 6. As to the kind of experiment: Antagonist activity at human P2Y6 receptor transfected in human 1321N1 cells assessed as inhibition of UDP-activated intracellular calcium mobilization preincubated for 30 mins followed by UDP addition by fluo-4-dye based fluorescence assay. It counts as functional, cell-based. Put shortly: as §1
In test [7] the target is T1, P2Y purinoceptor 12. As to the kind of experiment: Antagonist activity at human P2Y12 receptor expressed in CHO cells assessed as inhibition of 2-MeSADP-induced beta-arrestin translocation preincubated for 30 mins followed by 2-MeSADP addition measured after 90 mins by luminescence-based topcount method. It is filed as cell-based.
The target in test [8] is T3, P2Y purinoceptor 4. As to the kind of experiment: Antagonist activity at human P2Y4 receptor transfected in human 1321N1 cells assessed as inhibition of UTP-activated intracellular calcium mobilization at 100 uM preincubated for 30 mins followed by UTP addition by fluo-4-dye based fluorescence assay. It counts as functional, cell-based.
Test [9] addresses T3, P2Y purinoceptor 4. As to the kind of experiment: Non-competitive antagonist activity at human P2Y4 receptor transfected in human 1321N1 cells assessed as inhibition of UTP-activated intracellular calcium mobilization at 15 uM preincubated for 30 mins followed by UTP addition by fluo-4-dye based fluorescence assay. It counts as functional, cell-based. Put shortly: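 Fluo-4-loaded 1321N1 cells stably expressing human P2Y4 were preincubated 30 min with fixed antagonist concentrations up to 15 μM in HBSS. Full UTP concentration-response curves were then recorded by injecting UTP and reading fluorescence immediately (ex 488/em 525 nm). The mode of antagonism was judged from depression of the maximum versus rightward shift. EC50 values were compared by unpaired t-test.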

As usually defined, the inhibition is the change of the read-out against control, counted positive when it falls. In general, IC50 refers to the concentration that gives 50% inhibition.

Structures are written as SMILES. Active and inactive are the calls of the source. The calls are words filed in the database; no cut-off is given here.

T4 sequence (P47900 whole entry): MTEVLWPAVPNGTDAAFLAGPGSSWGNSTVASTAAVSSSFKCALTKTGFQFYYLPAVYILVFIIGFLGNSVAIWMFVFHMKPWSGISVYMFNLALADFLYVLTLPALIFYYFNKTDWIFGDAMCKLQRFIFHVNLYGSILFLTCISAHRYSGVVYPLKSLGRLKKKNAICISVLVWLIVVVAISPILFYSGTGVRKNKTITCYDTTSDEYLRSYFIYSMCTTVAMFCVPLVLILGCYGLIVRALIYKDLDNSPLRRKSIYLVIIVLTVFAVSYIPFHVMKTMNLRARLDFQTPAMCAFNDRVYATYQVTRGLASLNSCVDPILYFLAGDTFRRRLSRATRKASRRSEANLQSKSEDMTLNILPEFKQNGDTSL
T3 sequence (P51582 whole entry): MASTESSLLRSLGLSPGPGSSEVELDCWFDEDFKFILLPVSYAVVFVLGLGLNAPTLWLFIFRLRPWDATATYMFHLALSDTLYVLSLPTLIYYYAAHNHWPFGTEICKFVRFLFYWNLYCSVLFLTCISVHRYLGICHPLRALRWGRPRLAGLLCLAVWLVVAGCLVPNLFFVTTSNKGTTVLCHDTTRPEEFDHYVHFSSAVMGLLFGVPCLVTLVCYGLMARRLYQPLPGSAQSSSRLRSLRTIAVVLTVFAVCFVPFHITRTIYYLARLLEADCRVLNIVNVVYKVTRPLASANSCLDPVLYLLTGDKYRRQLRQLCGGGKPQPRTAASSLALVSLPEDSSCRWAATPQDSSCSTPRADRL

As for `Nc1c(S(=O)(=O)O)cc(Nc2ccc(Nc3ccccc3)c(S(=O)(=O)O)c2)c2c1C(=O)c1ccccc1C2=O`, the Kb at P2Y purinoceptor 12 [1] is 0.158 nM.
Regarding `Nc1c(S(=O)(=O)O)cc(Nc2ccc(SCc3cccnc3)cc2)c2c1C(=O)c1ccccc1C2=O`, the inhibition on P2Y purinoceptor 6 [2] was 12%; on P2Y purinoceptor 1 [5], 61%. For the same compound, the half-maximal inhibitory concentration (IC50) on P2Y purinoceptor 4 [3] was 409 nM; at P2Y purinoceptor 1 [4], 25 µM; on P2Y purinoceptor 2, 13.1 µM; on P2Y purinoceptor 6 [6], > 100 µM; on P2Y purinoceptor 12 [7] it was 3590 nM.
On to `Cc1cc(Nc2ccc(F)cc2C(=O)O)c2c(c1N)C(=O)c1ccccc1C2=O`, for which the 50% inhibitory concentration (IC50) at P2Y purinoceptor 4 [3] was 100000 nM. Also, at P2Y purinoceptor 4 [8], the inhibition amounted to 57%.
Consider `Cc1ccc(Sc2ccc(Nc3cc(S(=O)(=O)O)c(N)c4c3C(=O)c3ccccc3C4=O)cc2)c(C)c1`, for which the IC50 was determined as 233 nM on P2Y purinoceptor 4 [3]; 5.48 µM on P2Y purinoceptor 1 [4]; 8.54 µM at P2Y purinoceptor 2; 12.5 µM on P2Y purinoceptor 6 [6]; 2410 nM on P2Y purinoceptor 12 [7]. Moreover, on P2Y purinoceptor 4 [9], the inhibition result was “Active”.
In the case of `Nc1c(S(=O)(=O)O)cc(Nc2cccc(F)c2C(=O)O)c2c1C(=O)c1ccccc1C2=O`, at P2Y purinoceptor 4 [3], the IC50 is > 100000 nM. The inhibition at P2Y purinoceptor 4 [8] was 10%.
